# Activity calls are given as the source filed them. The calls are words filed in the database; no cut-off is given here.
# How the values were obtained:
# [1] = biological target: T1, GABA-A receptor; anion channel (Rattus norvegicus) (UniProt O09028+P15431+P18506+P18508+P19969+P20236+P23574+P23576+P28471+P28473+P30191+P62813+P63079+P63138+Q91ZM7+Q9ES14); assay: Receptor occupancy in vivo by displacement of [3H]Ro-151788 binding from GABA-A receptor in rat at 0.1 mg/kg, po; assay type: functional, organism-based; parameters: dose 0.1 mg/kg
# Summary of the method: (§1)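 Rat in vivo occupancy measured by [3H]Ro 15-1788 binding after oral dosing. Rats taken as a subgroup after the plus-maze trial, i.e. 30 min post-dose or later. ED50 derived from dose-dependent occupancy. Mean ± SEM, n = 5-10/group.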
# [2] = test system: Rattus norvegicus; assay: Anxiolytic activity in rat plus-maze assay at 0.3 mg/kg, po; assay type: functional, organism-based; parameters: dose 0.3 mg/kg
# Summary of the method: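 Rats given vehicle (0.5% methyl cellulose) or compound orally; chlordiazepoxide 5 mg/kg ip as positive control. Placed on elevated plus maze 30 min after dosing; time on open arms recorded as anxiety index. Significance versus vehicle at p < 0.05; mean ± SEM, n = 16-18/group.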
# [3] = Half life in Rhesus monkey; assay type: ADME, organism-based, Macaca mulatta; conditions: in vivo
# Summary of the method: (§2)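 Pharmacokinetics from six animals per species: three dosed iv and three dosed po.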
# [4] = Plasma clearance in Rhesus monkey; assay type: ADME, organism-based, Macaca mulatta; summary of the method: as §2
# [5] = biological target: T1, GABA-A receptor; anion channel (Rattus norvegicus); assay: Receptor occupancy in vivo by displacement of [3H]Ro-151788 binding from GABA-A receptor in rat at 1 mg/kg, po; assay type: functional, organism-based; parameters: dose 1 mg/kg; summary of the method: as §1
compound,measurement,setting,value
Fc1cnc(-c2cc(-c3ccc(F)c(-c4ncccc4F)c3)cnn2)c(F)c1,Activity,[1],57%
Fc1cnc(-c2cc(-c3cnnc(-c4c(F)cncc4F)c3)ccc2F)c(F)c1,Activity,[2],Active
same,half-life,[3],8.4 h
same,clearance,[4],6 mL/min/kg
Fc1cnc(-c2cc(-c3ccc(F)c(-c4ncc(F)cc4F)c3)cnn2)c(F)c1,Activity,[5],71%

# From ChEMBL document CHEMBL1146073, “A pyridazine series of alpha2/alpha3 subtype selective GABA A agonists for the treatment of anxiety” (J Med Chem, 2006)
